The target in test [1] is T1, 17-beta-hydroxysteroid dehydrogenase type 2 (Homo sapiens) (UniProt P37059).
T1 sequence (whole entry): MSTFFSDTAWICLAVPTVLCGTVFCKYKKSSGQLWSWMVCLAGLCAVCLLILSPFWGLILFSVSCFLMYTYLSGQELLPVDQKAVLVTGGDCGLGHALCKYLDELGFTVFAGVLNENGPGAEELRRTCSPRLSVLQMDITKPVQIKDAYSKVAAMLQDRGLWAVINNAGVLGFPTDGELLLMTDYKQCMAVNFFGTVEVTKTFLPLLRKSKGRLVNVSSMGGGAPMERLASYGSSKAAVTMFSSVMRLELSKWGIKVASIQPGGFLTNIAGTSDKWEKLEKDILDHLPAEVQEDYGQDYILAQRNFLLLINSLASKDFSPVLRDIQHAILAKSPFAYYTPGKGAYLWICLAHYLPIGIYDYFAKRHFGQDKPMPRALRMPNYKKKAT
Put plainly: Inhibition of human microsomal 17beta-HSD2 using [2,4,6,7-3H]E2 as substrate at 1 uM after 20 mins by radioflow detector. The essentials: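 Microsomal fraction from human placenta incubated at 37 °C for 20 min with NAD+ (1500 µM), inhibitor and unlabeled plus [2,4,6,7-3H]-E2 (final 500 nM). Phosphate buffer 50 mM with 20% glycerol and 1 mM EDTA. Inhibitor stocks made in DMSO. Reaction stopped with HgCl2 and extracted with ether. E2 and E1 separated by HPLC with radioflow detection. Values are the mean of three determinations.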

Test [2] deals with T2, 17-beta-hydroxysteroid dehydrogenase type 1 (Homo sapiens) (UniProt P14061).
T2 sequence (whole entry): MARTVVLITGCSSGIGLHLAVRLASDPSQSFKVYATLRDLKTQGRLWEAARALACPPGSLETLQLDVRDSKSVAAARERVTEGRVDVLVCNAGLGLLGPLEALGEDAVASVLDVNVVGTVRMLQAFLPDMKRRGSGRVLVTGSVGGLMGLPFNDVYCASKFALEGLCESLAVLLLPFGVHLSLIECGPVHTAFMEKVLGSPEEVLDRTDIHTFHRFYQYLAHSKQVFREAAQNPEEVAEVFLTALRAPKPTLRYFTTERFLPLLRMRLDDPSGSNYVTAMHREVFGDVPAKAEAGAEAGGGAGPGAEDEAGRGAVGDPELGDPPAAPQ
Nature of the test: Inhibition of human cytosolic 17beta-HSD1 using [2,4,6,7-3H]E1 as substrate at 1 uM after 10 mins by radioflow detector. The essentials:
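Cytosolic fraction from human placenta incubated with NADH (500 µM), test compound and unlabeled plus [2,4,6,7-3H]-E1 (final 500 nM) for 10 min at 37 °C. Phosphate buffer 50 mM with 20% glycerol and 1 mM EDTA. Inhibitor stocks made in DMSO. Reaction stopped with HgCl2 and extracted with ether. Substrate and product separated by HPLC with radioflow detection. Values are the mean of three determinations.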

The target in test [3] is T3, 17-beta-hydroxysteroid dehydrogenase type 2 (Homo sapiens, UniProt P37059).
T3 sequence (P37059 whole entry): T1 sequence (whole entry)
Put plainly: Inhibition of human microsomal 17beta-HSD2 in cell-free system using [2,4,6,7-3H]E2 as substrate after 20 mins by radioflow detector.

The target of test [4] is T4, 17-beta-hydroxysteroid dehydrogenase type 1 (Homo sapiens, UniProt P14061).
T4 sequence (P14061 whole entry): T2 sequence (whole entry)
Put plainly: Inhibition of human cytosolic 17beta-HSD1 in cell-free system using [2,4,6,7-3H]E1 as substrate after 10 mins by radioflow detector.

The species entered for a further test is Homo sapiens. Nature of the test: Selectivity ratio of IC50 for human cytosolic 17beta-HSD1 to IC50 for human microsomal 17beta-HSD2. A digest of the protocol:
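Ratio calculated as IC50(17β-HSD1)/IC50(17β-HSD2). 17β-HSD1 was measured in placental cytosol with [3H]-E1 + E1 (500 nM) and NADH (0.5 mM). 17β-HSD2 was measured in placental microsomes with [3H]-E2 + E2 (500 nM) and NAD+ (1.5 mM). Each IC50 is the mean of three determinations.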

Test [5] addresses T5, Estrogen receptor (Homo sapiens) (UniProt P03372).
T5 sequence (whole entry): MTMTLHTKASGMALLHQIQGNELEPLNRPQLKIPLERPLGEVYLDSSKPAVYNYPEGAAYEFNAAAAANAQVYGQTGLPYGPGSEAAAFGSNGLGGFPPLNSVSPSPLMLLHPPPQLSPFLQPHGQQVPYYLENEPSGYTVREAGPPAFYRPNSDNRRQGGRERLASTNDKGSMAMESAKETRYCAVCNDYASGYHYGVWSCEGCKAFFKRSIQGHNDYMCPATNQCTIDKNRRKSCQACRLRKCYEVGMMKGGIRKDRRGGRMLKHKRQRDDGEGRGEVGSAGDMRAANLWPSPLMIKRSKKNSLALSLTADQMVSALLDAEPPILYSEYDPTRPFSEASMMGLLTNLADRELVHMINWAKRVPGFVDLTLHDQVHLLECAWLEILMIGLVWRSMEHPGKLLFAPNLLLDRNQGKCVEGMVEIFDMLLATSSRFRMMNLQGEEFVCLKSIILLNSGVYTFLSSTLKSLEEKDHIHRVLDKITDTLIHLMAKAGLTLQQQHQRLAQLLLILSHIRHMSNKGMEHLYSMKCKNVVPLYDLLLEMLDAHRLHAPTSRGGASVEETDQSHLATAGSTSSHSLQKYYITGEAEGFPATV
Put plainly: Displacement of [3H]E2 from human recombinant ERalpha after 1 hr by liquid scintillation counting relative to estradiol. The essentials:
(§1)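 Recombinant human ERα or ERβ (0.25 pmol) incubated with [3H]-E2 (10 nM) and test compound for 1 h at room temperature, DMSO 5% final. Non-specific binding defined with diethylstilbestrol. Receptor-ligand complexes captured on hydroxyapatite, washed, resuspended in ethanol, and counted by liquid scintillation. IC50 for [3H]-E2 displacement taken from sigmoidal curves. RBA = IC50(E2)/IC50(compound) × 100, with unlabeled E2 as reference.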

Test [6] deals with Estrogen receptor beta (Homo sapiens) (UniProt Q92731). Put plainly: Displacement of [3H]E2 from human recombinant ERbeta after 1 hr by liquid scintillation counting relative to estradiol. The essentials:
as §1

The record followed here is ChEMBL document CHEMBL1926507, “Discovery of a new class of bicyclic substituted hydroxyphenylmethanones as 17β-hydroxysteroid dehydrogenase type 2 (17β-HSD2) inhibitors for the treatment of osteoporosis” (Eur J Med Chem, 2012).

Chain of Estrogen receptor beta (Homo sapiens) (Q92731 whole entry): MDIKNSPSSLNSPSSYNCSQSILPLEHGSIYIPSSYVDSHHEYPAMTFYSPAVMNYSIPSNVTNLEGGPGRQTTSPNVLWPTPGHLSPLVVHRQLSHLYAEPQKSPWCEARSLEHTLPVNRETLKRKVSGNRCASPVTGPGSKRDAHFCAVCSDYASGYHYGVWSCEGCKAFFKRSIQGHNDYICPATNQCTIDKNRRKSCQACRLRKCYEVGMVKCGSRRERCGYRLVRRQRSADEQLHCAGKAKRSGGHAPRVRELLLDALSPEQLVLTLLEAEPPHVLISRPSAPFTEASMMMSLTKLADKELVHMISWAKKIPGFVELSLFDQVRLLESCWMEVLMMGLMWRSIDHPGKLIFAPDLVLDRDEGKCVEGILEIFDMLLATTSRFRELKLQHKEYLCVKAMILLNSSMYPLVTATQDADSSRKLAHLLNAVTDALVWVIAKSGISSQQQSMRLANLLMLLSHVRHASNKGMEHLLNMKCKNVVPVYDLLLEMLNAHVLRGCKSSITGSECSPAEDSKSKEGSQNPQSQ

With `O=C(c1cccc(O)c1)c1cccc(-c2ccc(O)c(F)c2)n1`, the figures for the inhibition in test [1] and in test [2] were 40% and 47%, respectively.
`Cc1cc(-c2cccc(C(=O)c3ccc(C)c(O)c3)n2)ccc1O`: the inhibition in test [1] is 28%; in test [2], below 10%.
For the compound `Cc1cc(-c2cccc(C(=O)c3ccc(F)c(O)c3)n2)ccc1O`, the IC50 in test [3] came out at 757 nM; in test [4] it was 22400 nM. The inhibition in test [1] is 62%; in test [2], below 10%. The Ratio IC50 in the test listed under Homo sapiens amounted to 30.
Turning to `Cc1cc(-c2cccc(C(=O)c3cccc(O)c3)n2)ccc1O`, the values for the inhibition in test [1] and in test [2] were 84% and below 10%, respectively.
Consider `Cc1cc(-c2ccc(C(=O)c3cc(O)cc(F)c3)cc2)ccc1O`, for which the IC50 in test [3] turned out to be 31 nM; in test [4], 159 nM. Moreover, the RBA in test [5] and in test [6] was below 0.1% in each case. Moreover, the values for the inhibition in test [1] and in test [2] were 100% and 84%, respectively. Besides, in the test listed under Homo sapiens, the Ratio IC50 was 5.
For `Cc1cc(-c2cccc(C(=O)c3cc(O)cc(F)c3)n2)ccc1O`, the inhibition in test [1] was 57%; in test [2], below 10%.
Consider `Cc1cc(-c2ccc(C(=O)c3cccc(O)c3)s2)ccc1O`, for which, in the test listed under Homo sapiens, the Ratio IC50 was found to be 0.02.
Consider `Cc1cc(-c2ccc(C(=O)c3ccc(F)c(O)c3)nc2)ccc1O`, for which the figures for the IC50 in test [3] and in test [4] were 101 nM and 1270 nM, respectively. The RBA in test [5] and in test [6] was below 0.1% each time. The inhibition in test [1] is 84%; in test [2], 47%. In addition, the Ratio IC50 in the test filed under Homo sapiens is 13.
As for `Cc1cc(-c2ccc(C(=O)c3cccc(O)c3)nc2)ccc1O`, the IC50 in test [3] amounted to 260 nM; in test [4] it was 5480 nM. Besides, the RBA in test [5] and in test [6] was below 0.1% throughout. Moreover, the inhibition in test [1] was 73%; in test [2] it was 24%. In the test filed under Homo sapiens, the Ratio IC50 turned out to be 21.
In the case of `O=C(c1cccc(O)c1)c1cccc(-c2ccc(O)cc2)n1`, the inhibition in test [1] is 16%; in test [2], below 10%.
Take `O=C(c1ccc(-c2ccc(O)cc2Cl)cc1)c1cccc(O)c1`: the figures for the IC50 in test [3] and in test [4] were 176 nM and 1760 nM, respectively. In addition, the values for the inhibition in test [1] and in test [2] were 80% and 43%, respectively. Also, the Ratio IC50 in the test listed under Homo sapiens turned out to be 11.
Turning to `O=C(c1cccc(O)c1)c1cccc(-c2ccccc2O)n1`, the inhibition in test [1] and in test [2] was below 10% throughout.
With `Cc1cc(-c2ccc(C(=O)c3cccc(O)c3)cn2)ccc1O`, the figures for the IC50 in test [3] and in test [4] were 220 nM and 567 nM, respectively. Moreover, the inhibition in test [1] amounted to 84%; in test [2], 58%. The Ratio IC50 in the test listed under Homo sapiens came to 3.
`O=C(c1cccc(O)c1)c1cccc(-c2ccc(O)cc2F)n1`: the values for the inhibition in test [1] and in test [2] were 56% and 64%, respectively.
Take `Cc1cc(-c2cccc(C(=O)c3cccc(O)c3)c2)ccc1O`: the results for the IC50 in test [3] and in test [4] were 379 nM and 475 nM, respectively. Also, the results for the inhibition in test [1] and in test [2] were 77% and 50%, respectively. The Ratio IC50 in the test filed under Homo sapiens worked out at 1.
Turning to `Cc1cc(-c2ccc(C(=O)c3ccc(F)c(O)c3)cc2)ccc1O`, the IC50 came out at 34 nM in test [3] and 289 nM in test [4]. The RBA in test [5] and in test [6] was below 0.1% each time. Also, the results for the inhibition in test [1] and in test [2] were 98% and 79%, respectively. Besides, the Ratio IC50 in the test listed under Homo sapiens was 9.
In the case of `Cc1cc(O)ccc1-c1cccc(C(=O)c2cccc(O)c2)n1`, the inhibition in test [1] is 18%; in test [2] it was below 10%.
As to `O=C(c1ccc(-c2ccc(O)c(Cl)c2)cc1)c1cccc(O)c1`, the values for the IC50 in test [3] and in test [4] were 153 nM and 571 nM, respectively. Also, the RBA in test [5] and in test [6] was below 0.1% throughout. In addition, the values for the inhibition in test [1] and in test [2] were 92% and 66%, respectively. For the same compound, the Ratio IC50 in the test filed under Homo sapiens was found to be 4.
`O=C(c1cccc(O)c1)c1cccc(-c2ccc(O)c(Cl)c2)n1`: the IC50 in test [3] worked out at 752 nM; in test [4], 60600 nM. Moreover, the inhibition in test [1] is 55%; in test [2], below 10%. The Ratio IC50 in the test filed under Homo sapiens worked out at 81.
As for `O=C(c1cccc(O)c1)c1cccc(-c2cccc(O)c2)n1`, the inhibition in test [1] and in test [2] was below 10% throughout.
For the compound `O=C(c1ccc(-c2ccc(O)c(Cl)c2)cc1)c1ccc(F)c(O)c1`, the IC50 in test [3] is 24 nM; in test [4] it was 53 nM. Moreover, the RBA in test [5] and in test [6] was below 0.1% in each case. Moreover, the inhibition in test [1] was found to be 100%; in test [2], 95%. In addition, in the test listed under Homo sapiens, the Ratio IC50 amounted to 2.
`Cc1cc(-c2ccc(C(=O)c3ccc(F)c(F)c3)cc2)ccc1O`: the inhibition in test [1] turned out to be 11%; in test [2], 16%.
In the case of `O=C(c1ccc(F)c(O)c1)c1ccc(-c2ccc(O)c(Cl)c2)cn1`, the figures for the IC50 in test [3] and in test [4] were 153 nM and 1010 nM, respectively. Further, the inhibition came to 87% in test [1] and 50% in test [2]. Further, the Ratio IC50 in the test filed under Homo sapiens was found to be 7.
In the same order, the values of `O=C(c1ccc(-c2ccc(O)c(F)c2)cc1)c1cccc(O)c1` are 525 nM, 2430 nM, 68%, 26% and 5.
In the case of `Cc1cc(-c2ccc(C(=O)c3cccc(O)c3)cc2)ccc1O`, the IC50 in test [3] was 132 nM; in test [4] it was 413 nM. Further, the RBA in test [5] and in test [6] was below 0.1% in each case. In addition, the results for the inhibition in test [1] and in test [2] were 90% and 58%, respectively. Besides, the Ratio IC50 in the test listed under Homo sapiens stood at 3.

What is called inhibition is the change of the read-out against control, counted positive when it falls. A higher inhibition goes with a response far below the control. For orientation: IC50 means the concentration that gives 50% inhibition. A high value points to weaker potency.
